According to paper PMC7781011 (Journal of Inflammation Research, 2020):

How the values were obtained:
mouse COX-1 = molecular target: T1, mouse COX-1 (Mus musculus, UniProt P22437); assay: Cell-free fluorometric COX-1 assay; type: biochemical
T1 sequence (P22437 27-602): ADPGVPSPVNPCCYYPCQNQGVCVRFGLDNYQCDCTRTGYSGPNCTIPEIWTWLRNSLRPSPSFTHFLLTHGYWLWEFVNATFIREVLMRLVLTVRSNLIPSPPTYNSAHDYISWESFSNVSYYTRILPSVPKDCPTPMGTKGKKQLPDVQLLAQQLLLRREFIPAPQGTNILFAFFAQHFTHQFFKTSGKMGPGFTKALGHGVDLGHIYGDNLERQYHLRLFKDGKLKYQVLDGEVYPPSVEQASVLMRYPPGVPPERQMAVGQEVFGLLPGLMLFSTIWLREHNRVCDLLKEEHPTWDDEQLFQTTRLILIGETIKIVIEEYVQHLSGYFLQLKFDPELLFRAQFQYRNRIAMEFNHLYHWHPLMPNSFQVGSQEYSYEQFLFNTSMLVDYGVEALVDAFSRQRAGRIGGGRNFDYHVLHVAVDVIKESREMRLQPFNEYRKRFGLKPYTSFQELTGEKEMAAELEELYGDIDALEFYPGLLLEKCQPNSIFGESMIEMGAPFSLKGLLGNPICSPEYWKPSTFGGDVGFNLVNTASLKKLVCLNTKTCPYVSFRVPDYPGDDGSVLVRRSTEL

mouse mPGES-1 = molecular target: T2, mouse mPGES-1 (Mus musculus, UniProt Q9JM51); assay: Cell-free mPGES-1 assay; type: biochemical
T2 sequence (Q9JM51 1-153): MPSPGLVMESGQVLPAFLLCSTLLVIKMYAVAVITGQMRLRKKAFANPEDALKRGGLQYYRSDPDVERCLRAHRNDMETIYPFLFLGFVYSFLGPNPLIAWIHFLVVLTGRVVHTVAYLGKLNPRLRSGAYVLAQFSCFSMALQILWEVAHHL
Outline: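 Enzyme in 15 mM Tris-HCl pH 7.4 with 1 mM GSH, preincubated 20 min with compound (0.1–100 µM); plate held 15 min at 20°C. PGH2 (final 2.8 µM) added, 45 s at room temperature, then stopped with SnCl2 in 1N HCl. PGE2 by ELISA, in triplicate, % inhibition versus untreated. Human enzyme from E. coli or commercial; mouse enzyme from vas deferens/seminal vesicles. IC50 by four-parameter nonlinear regression.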

[1] = tested on: PGE2 production in LPS-stimulated macrophages of humans, mice, and rats; assay: PGE2 production in LPS-stimulated macrophages, range over species; type: cell-based; conditions: Macrophage, read-out: IC50 range PGE2 production
Outline: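 Human macrophages derived from THP-1 monocytes with PMA. Rat/mouse peritoneal macrophages collected by lavage with ice-cold DMEM, selected by glass adherence (1 h, 37°C), Trypan-blue checked. Cells in DMEM+10% FBS at 10,000 (96-well) or 40,000 (24-well) per well, given non-toxic compound doses, then LPS 10 µg/mL for 24 h. PGE2, PGI2 and LTB4 measured in supernatant. IC50 by four-parameter nonlinear regression.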

mouse 5-LOX = molecular target: T3, mouse 5-LOX (Mus musculus, UniProt P48999); assay: Cell-free fluorometric 5-LOX assay; type: biochemical
T3 sequence (P48999 1-674): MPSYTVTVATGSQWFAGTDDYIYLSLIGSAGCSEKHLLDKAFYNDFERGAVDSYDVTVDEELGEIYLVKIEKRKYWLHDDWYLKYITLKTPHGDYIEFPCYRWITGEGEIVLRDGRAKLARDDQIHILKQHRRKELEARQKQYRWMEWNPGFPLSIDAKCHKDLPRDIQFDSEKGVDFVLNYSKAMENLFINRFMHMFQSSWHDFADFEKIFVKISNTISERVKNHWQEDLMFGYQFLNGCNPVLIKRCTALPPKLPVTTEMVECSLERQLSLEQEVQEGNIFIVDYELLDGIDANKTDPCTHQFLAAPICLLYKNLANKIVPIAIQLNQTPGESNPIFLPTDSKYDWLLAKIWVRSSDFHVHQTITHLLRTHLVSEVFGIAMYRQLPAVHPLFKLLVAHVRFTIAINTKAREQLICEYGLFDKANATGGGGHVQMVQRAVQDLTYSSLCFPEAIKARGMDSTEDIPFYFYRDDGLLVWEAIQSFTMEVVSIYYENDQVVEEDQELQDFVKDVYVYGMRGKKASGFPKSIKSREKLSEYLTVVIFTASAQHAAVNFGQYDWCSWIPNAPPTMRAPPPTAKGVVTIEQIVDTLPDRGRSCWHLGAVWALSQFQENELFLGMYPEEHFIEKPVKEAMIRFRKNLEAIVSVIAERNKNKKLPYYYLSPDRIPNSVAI

mouse COX-2 = molecular target: T4, mouse COX-2 (Mus musculus, UniProt Q05769); assay: Cell-free fluorometric COX-2 assay; type: biochemical
T4 sequence (Q05769 18-604): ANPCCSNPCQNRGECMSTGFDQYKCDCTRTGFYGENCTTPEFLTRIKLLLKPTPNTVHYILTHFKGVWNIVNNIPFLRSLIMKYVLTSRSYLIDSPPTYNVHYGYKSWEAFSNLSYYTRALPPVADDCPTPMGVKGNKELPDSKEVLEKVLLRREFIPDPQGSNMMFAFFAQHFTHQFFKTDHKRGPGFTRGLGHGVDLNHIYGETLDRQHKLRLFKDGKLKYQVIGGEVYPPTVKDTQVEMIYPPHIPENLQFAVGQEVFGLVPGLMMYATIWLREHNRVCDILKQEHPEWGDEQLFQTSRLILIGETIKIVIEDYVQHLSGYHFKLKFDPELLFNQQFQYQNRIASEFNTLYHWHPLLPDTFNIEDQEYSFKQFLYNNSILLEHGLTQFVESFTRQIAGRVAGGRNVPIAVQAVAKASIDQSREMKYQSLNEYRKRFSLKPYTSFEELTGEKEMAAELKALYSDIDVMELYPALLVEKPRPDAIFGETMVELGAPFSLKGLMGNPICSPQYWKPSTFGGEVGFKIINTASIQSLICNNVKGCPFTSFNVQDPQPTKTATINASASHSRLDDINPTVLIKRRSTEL

[2] = cell-free, mouse, up to the tested range of 1 mM

IC50 (mouse COX-1)	IC50 (mouse COX-2)	Compound	inhibition of COX-1 activity (mouse COX-1; [2])	IC50 (mouse mPGES-1)	IC50 [1]	IC50 (mouse 5-LOX)	inhibition of COX-2 activity (mouse COX-2; [2])
		CC1(C)Cc2c(-c3ccccc3)c(-c3ccc(Cl)cc3)c(CC(=O)NCC(=O)O)n2C1 [LFA-9, 2-[[2-[2-(4-chlorophenyl)-6,6-dimethyl-1-phenyl-5,7-dihydropyrrolizin-3-yl]acetyl]amino]acetic acid]	did not show inhibition	520 nM	470 to 780 nM	2640 nM	did not show inhibition
1740 nM	2010 nM	CC1(C)Cc2c(-c3ccccc3)c(-c3ccc(Cl)cc3)c(CC(=O)O)n2C1 [Licofelone, reference compound]		> 15000 nM	560 to 1310 nM	2340 nM	
